Test results reported in PMC13170702 (Nuclear medicine and biology, 2025).

Assay: organ radiation dose estimates, both OLINDA software versions
Type: in vivo, human
Summary of the method: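 Per-participant organ doses from OLINDA 1.1 (ICRP-60) and 2.0 (ICRP-103) were pooled by sex as mean ± SD (n = 4 per sex), in mGy/MBq; effective dose in mSv/MBq. Males and females were compared at p < 0.05. Kidney dose per MBq was related to injected activity and benchmarked against FDA 21CFR361 single-study limits (30 mSv whole body; 50 mGy other organs).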

[1] = range of sex means from both software versions

kidney dose per injected activity used for the limit (0.237 mGy/MBq × 211 MBq = 50 mGy): 0.237 mGy/MBq | renal estimated radiation dose (Males 1–2 and Female 2, 289–355 MBq given): > 50 mSv | ratio of estimated kidney dose to radioactivity given (Males 1–2 and Female 4): > 0.21 mGy/MBq | critical organ (highest mean absorbed dose, primary route of elimination): kidneys | estimated absorbed doses, remaining organs and tissues and Effective dose (organs other than kidneys, liver, small intestine): < 0.035 mGy/MBq | kidneys mean absorbed estimated radiation dose [1]: 0.142 to 0.214 mGy/MBq | liver mean absorbed dose [1]: 0.0392 to 0.0449 mGy/MBq
Compound: COC(=O)[C@@H](N)CC(=O)Nc1ccc2c(c1)Cc1cc([18F])ccc1-2 [[^18F]RP-115, methyl N^4-(7-[^18F]fluoro-9H-fluoren-2-yl)asparaginate]
